This assay in a line: Antitumor activity against human KB3 cells after 96 hrs by MTT assay. It is filed as functional, cell-based. The note with it: KB3, 96 h. The method in brief: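 Human KB-3 carcinoma cells exposed to increasing compound concentrations; viability read by MTT colorimetric assay after 96 h. Values are means of triplicate assays, expressed relative to untreated controls.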

As to `C=C(C)[C@H]1CC=C(C)[C@@]2(O)[C@@H]1[C@H](c1ccccc1Br)O[C@@H]2C(=O)O`, the IC50 – broadly, the concentration needed to halve the response being measured – is above 100 µM.
For the compound `C=C(C)[C@H]1CC=C(C)C2=CO[C@@H](c3ccccc3Br)[C@@H]21`, inhibition was half-maximal at 4 µM (IC50).
`C=C(C)[C@H]1CC=C(C)[C@H]2[C@@H]1[C@H](c1ccccc1Br)O[C@@H]2C(=O)OCC` had an IC50 above 100 µM.
As for `C=C(C)[C@H]1CC=C(C)[C@@]2(O)[C@@H]1[C@H](c1ccccc1Br)O[C@@H]2C(=O)OCC1CC1`, the IC50 was determined as 50 µM.
On to `C=C(C)[C@H]1CC=C(C)[C@@]2(O)[C@@H]1[C@H](c1ccccc1Br)O[C@@H]2C(=O)OCC1CCCC1`, for which the IC50 is above 100 µM.
`C=C(C)[C@H]1CC(=O)C(C)=C2[C@@H](C(=O)OCC)O[C@@H](c3cccc(Br)c3)[C@@H]21` gave an IC50 of 30 µM.
The value for `C=C(C)[C@H]1CC=C(C)[C@@]2(O)[C@@H]1[C@H](c1cccc3ccccc13)O[C@@H]2C(=O)OC` was 10 µM; that for `C=C(C)[C@H]1CC=C(C)C2=CO[C@@H](c3cccc4ccccc34)[C@@H]21` was above 100 µM; that for `C=C(C)[C@H]1CC=C(C)C2=CO[C@@H](c3ccco3)[C@@H]21` was 2 µM.
Under `C=C(C)[C@H]1CC=C(C)[C@@]2(O)[C@@H]1[C@H](c1ccccc1Br)O[C@@H]2C(=O)OC` stands 5 µM; under `C=C(C)[C@H]1CC=C(C)[C@@]2(O)[C@@H]1[C@H](c1cccc(Br)c1)O[C@@H]2C(=O)OCC`, 3 µM; under `C=C(C)[C@H]1CC(=O)C(C)=C2[C@@H](C(=O)OCC)O[C@@H](c3cccc(Cl)c3Cl)[C@@H]21`, 5 µM.
Take `C=C(C)[C@H]1CC=C(C)[C@@]2(O)[C@@H]1[C@H](c1ccccn1)O[C@@H]2C(=O)OC`: the IC50 came to 100 µM.
The compound `C=C(C)[C@H]1CC=C(C)[C@@]2(O)[C@@H]1[C@H](c1ccccc1Br)O[C@@H]2C(=O)OCC` gave a 50% inhibitory concentration (IC50) of 20 µM. Compared with the last compound, the IC50 is about 5-fold lower.
Compound `C=C(C)[C@H]1CC=C(C)[C@@]2(O)[C@@H]1[C@H](c1cccc(Cl)c1Cl)O[C@@H]2C(=O)OCC` came in with an IC50 of 5 µM.
`C=C(C)[C@H]1CC(=O)C(C)=C2[C@@H](C(=O)OCC)O[C@@H](c3ccccc3Br)[C@@H]21` had an IC50 of 70 µM.

The values are drawn from ChEMBL document CHEMBL1153726, “Synthesis and anticancer activity of sclerophytin-inspired hydroisobenzofurans” (Bioorg Med Chem Lett, 2009).
